What all share (assay type): functional, cell-based
Test [1] has as its system B16. The test is described as follows: Cytotoxicity against mouse B16 cells after 72 hrs by MTT assay. The following applies: B16, 72 h. An outline of the steps:
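B16 melanoma cells were seeded at 15 000 cells/mL in RPMI 1640 with 5% FCS, and after 5 h the medium was switched to RPMI with 1% FCS. Serial dilutions from 0.25 to 100 µM were added on days 1, 2 and 3. Cells were incubated at 37 °C in 10% CO2 for 72 h, and viability was read by MTT on day 4. Each concentration ran in triplicate wells, and each experiment was repeated at least three times.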

Another test has as its system HaCaT. The test is described as follows: Cytotoxicity against human HaCaT cells after 72 hrs by MTT assay. An outline of the steps: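 HaCaT keratinocytes were seeded at 25 000 cells/mL in DMEM with 10% FCS, and after 5 h the medium was switched to reduced-serum DMEM. Serial dilutions from 0.25 to 100 µM were added on days 1, 2 and 3. Cells were incubated at 37 °C in 10% CO2 for 72 h, and viability was read by MTT on day 4. Each concentration ran in triplicate wells, and each experiment was repeated at least three times.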
A general note: Formazan colour is commonly taken as a measure of viable cells.

The subject of test [2] is B16. The test can be described thus: Cytotoxicity against mouse B16 cells after 48 hrs by MTT assay. The settings on record: B16, 48 h. An outline of the steps:
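Mouse B16 melanoma cells were seeded at 30 000 cells/mL in RPMI 1640 with 10% FCS on day 0. Compound dilutions were added on day 1. Cells were incubated at 37 °C under 10% CO2, and growth and viability were read by MTT after 48 h. IC50 was derived from at least three independent experiments, with three wells per concentration.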

In ChEMBL document CHEMBL1153742, “Cytotoxic constituents of the lichen Diploicia canescens” (J Nat Prod, 2009) one finds IC50 data, which are given here for seven compounds.

One may read the IC50 as the point on the concentration scale where inhibition reaches its midpoint.

Take `COc1cc([C@@H]2c3cc4c(cc3[C@@H](O[C@@H]3O[C@@H]5CO[C@@H](C)O[C@H]5[C@H](O)[C@H]3O)[C@H]3COC(=O)[C@H]23)OCO4)cc(OC)c1O` [ETOPOSIDE]: the half-inhibitory concentration (IC50) stood at 0.28 µM with B16 [1] and 0.55 µM in the test on HaCaT.

On to `COC(=O)c1c(Oc2c(C)c(Cl)c(OC)c(Cl)c2O)cc(OC)c(Cl)c1C` [BUELLIN], for which the half-inhibitory concentration (IC50) in the test on B16 [1] is 0.25 µM; with HaCaT, more than 10 µM.

On to `COc1c(Cl)c(C)c2c(c1Cl)OC(=O)c1c(C)c(Cl)c(O)c(Cl)c1O2` [DIPLOICIN], for which the figures for the IC50 in the test on B16 [1] and in the test on HaCaT were 4 µM and more than 10 µM, respectively.

`COc1c(Cl)c(C)c2c(c1Cl)OC(=O)c1c(cc(O)c(Cl)c1C)O2` [DECHLORODEPLOICIN]: the figures for the concentration for half-maximal inhibition (IC50) with B16 [1] and in the test with HaCaT were 1.7 µM and 4.3 µM, respectively.

Turning to `COC(=O)[C@@]12Oc3ccc(-c4ccc5c(c4O)C(=O)C4=C(O)C[C@H](C)[C@H](O)[C@]4(C(=O)OC)O5)c(O)c3C(=O)C1=C(O)C[C@H](C)[C@@H]2O` [SECALONIC ACID B], the IC50 in the test on B16 [2] was 2.8 µM; with HaCaT it was more than 10 µM.

As for `COc1cc2c(c(C)c1Cl)Oc1cc(OC)c(Cl)c(C)c1C(=O)O2` [SCENSIDIN], the IC50 stood at 0.4 µM with B16 [1] and 6.1 µM in the test on HaCaT.

Take `COC(=O)[C@@]12Oc3ccc(-c4ccc5c(c4O)C(O)C4=C(O)C[C@H](C)[C@@H](O)[C@]4(C(=O)OC)O5)c(O)c3C(=O)C1=C(O)C[C@H](C)[C@H]2O` (some centres undefined) [SECALONIC ACID D]: the values for the IC50 with B16 [2] and with HaCaT were 0.28 µM and 3.7 µM, respectively.
